Data on 6 compounds can be found in ChEMBL document CHEMBL2169837 (J Med Chem, 2012).

Experiment [1] has as its target T1, Vasopressin V2 receptor (Homo sapiens, UniProt P30518). Put plainly: Binding affinity to SNAP-tagged vasopressin V2 receptor expressed in COS7 cells assessed as interaction with vasopressin V2/V1a receptor dimer after 1 hr by FRET assay. The format is cell-based. As to conditions: COS-7. A digest of the protocol: (§1)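 Cos7 cells expressing SNAP-V1a, SNAP-V2 or both, 50000 cells/well. Incubated overnight at 4 °C with one donor plus one acceptor fluorescent ligand, each near its Kd. Signal given as %ΔF from the 665/620 ratio (excitation 335 nm) against mock cells. Receptor expression measured by SNAP-Lumi4-Tb labeling (100 nM, 1 h, room temperature), read at 620 nm.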

Experiment [2] concerns the target T1, Vasopressin V2 receptor. Put plainly: Binding affinity to SNAP-tagged vasopressin V2 receptor expressed in COS7 cells after 1 hr by FRET assay. The format is cell-based. To be noted: COS-7. A digest of the protocol: as §1
The species entered for experiment [3] is Homo sapiens. Put plainly: Selectivity ratio of Ki for human oxytocin receptor to Ki for human vasopressin V2 receptor.
For experiment [4], the target named is T2, Oxytocin receptor (Homo sapiens, UniProt P30559).
T2 sequence (P30559 whole entry): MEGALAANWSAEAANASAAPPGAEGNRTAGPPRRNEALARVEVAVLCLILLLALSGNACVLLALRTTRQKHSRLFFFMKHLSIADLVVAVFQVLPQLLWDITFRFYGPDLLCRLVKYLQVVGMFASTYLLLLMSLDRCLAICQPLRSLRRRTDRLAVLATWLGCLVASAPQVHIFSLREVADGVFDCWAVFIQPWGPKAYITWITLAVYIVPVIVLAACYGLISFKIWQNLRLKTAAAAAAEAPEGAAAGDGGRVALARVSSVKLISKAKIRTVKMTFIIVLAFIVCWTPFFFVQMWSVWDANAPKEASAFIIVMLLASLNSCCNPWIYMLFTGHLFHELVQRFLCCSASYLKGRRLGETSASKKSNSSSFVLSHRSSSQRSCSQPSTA
The experiment in a line: Displacement of [3H]-AVP from human oxytocin receptor expressed in CHO cells after 30 mins. The format is cell-based. Background: Displacement assays read how much labelled ligand stays bound in the presence of the test substance.

Experiment [5] addresses T3, Vasopressin V1b receptor (Homo sapiens) (UniProt P47901).
T3 sequence (whole entry): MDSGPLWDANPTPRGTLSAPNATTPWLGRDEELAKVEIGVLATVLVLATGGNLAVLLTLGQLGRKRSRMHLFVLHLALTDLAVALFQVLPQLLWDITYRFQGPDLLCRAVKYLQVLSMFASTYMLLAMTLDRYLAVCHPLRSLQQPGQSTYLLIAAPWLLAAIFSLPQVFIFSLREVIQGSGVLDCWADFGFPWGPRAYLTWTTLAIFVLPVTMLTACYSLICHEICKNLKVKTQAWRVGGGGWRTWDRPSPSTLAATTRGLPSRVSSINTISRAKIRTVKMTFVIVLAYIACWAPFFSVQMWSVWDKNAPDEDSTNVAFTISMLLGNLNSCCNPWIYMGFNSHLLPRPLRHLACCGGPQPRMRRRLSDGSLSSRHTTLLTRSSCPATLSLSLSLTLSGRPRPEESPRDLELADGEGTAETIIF
Put plainly: Displacement of [3H]-AVP from human vasopressin V1b receptor expressed in CHO cells at 10 uM after 30 mins. The format is cell-based. A digest of the protocol:
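Human OTR, V1aR or V1bR membranes from CHO cells, [3H]-AVP displacement with compound at a single 10 μM concentration, 30 min at 30 °C in Tris-HCl pH 7.4/MgCl2/BSA buffer.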

Experiment [6] concerns the target T4, Vasopressin V1b receptor (Homo sapiens, UniProt P47901).
T4 sequence (P47901 whole entry): T3 sequence (whole entry)
Put plainly: Displacement of [3H]-AVP from human vasopressin V1b receptor expressed in CHO cells after 30 mins. Type of experiment: cell-based.

In experiment [7] the target is T5, Vasopressin V1a receptor (Homo sapiens, UniProt P37288). Put plainly: Displacement of [3H]-AVP from human vasopressin V1a receptor expressed in CHO cells after 30 mins. Type of experiment: cell-based.
Target sequence in this assay (P37288 whole entry): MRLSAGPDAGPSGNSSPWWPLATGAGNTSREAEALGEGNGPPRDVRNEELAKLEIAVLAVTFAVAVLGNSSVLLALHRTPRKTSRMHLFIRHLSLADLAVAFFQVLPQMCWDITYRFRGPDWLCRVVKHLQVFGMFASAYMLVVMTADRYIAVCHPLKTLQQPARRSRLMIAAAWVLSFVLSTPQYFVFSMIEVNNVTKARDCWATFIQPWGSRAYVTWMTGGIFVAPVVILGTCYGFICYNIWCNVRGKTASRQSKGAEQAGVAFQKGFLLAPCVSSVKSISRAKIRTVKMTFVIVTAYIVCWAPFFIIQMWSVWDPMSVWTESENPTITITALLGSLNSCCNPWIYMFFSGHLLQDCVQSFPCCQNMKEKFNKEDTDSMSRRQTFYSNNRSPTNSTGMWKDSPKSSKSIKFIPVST
For experiment [8], the target named is T1, Vasopressin V2 receptor. The experiment in a line: Binding affinity to SNAP-tagged vasopressin V2 receptor expressed in HEK293 cells after 1 hr by TR-FRET assay. Type of experiment: cell-based. In short, it runs like this: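 HEK 293T cells electroporated with SNAP-tag–V2R and grown 48 h. Receptor labeled 1 h at 37 °C with SNAP-Lumi4-Tb (100 nM) or SNAP-RED (300 nM), then washed. Rising fluorescent-ligand concentrations added and incubated overnight at 4 °C. TR-FRET read with excitation 340 nm, emission 620/665 nm. Nonspecific binding taken with 10 μM unlabeled ligand. Kd from saturation, three experiments in triplicate.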

The target of experiment [9] is T1, Vasopressin V2 receptor. The experiment in a line: Antagonist activity at human vasopressin V2 receptor expressed in CHO cells assessed as inhibition of AVP-induced cAMP accumulation after 30 mins by TR-FRET based HTRF assay. The format is functional, cell-based. A digest of the protocol: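 CHO cells stably expressing human V2R, 5 × 10^3 per well on polyornithine, used 24 h after seeding. Incubated 30 min at 37 °C with compound (10−12 to 10−5 M) plus phosphodiesterase inhibitor RO 201724 0.1 mM. Antagonist mode run with 1 nM AVP. Cells lysed and cAMP read by HTRF (TR-FRET). Kact/Kinact from three independent experiments in triplicate, mean ± SEM.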
Background: Changes in cAMP serve as a functional read-out for many G protein-coupled receptors.

For experiment [10], the target named is T1, Vasopressin V2 receptor. Put plainly: Agonist activity at human vasopressin V2 receptor expressed in CHO cells assessed as cAMP accumulation after 30 mins by TR-FRET based HTRF assay. Type of experiment: functional, cell-based. A digest of the protocol:
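CHO cells stably expressing human V2R, 5 × 10^3 per well on polyornithine, used 24 h after seeding. Cells lysed and cAMP read by HTRF (TR-FRET). Kact/Kinact from three independent experiments in triplicate, mean ± SEM.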

In experiment [11] the target is T1, Vasopressin V2 receptor. The experiment in a line: Displacement of [3H]-AVP from human vasopressin V2 receptor expressed in CHO cells after 30 mins. The format is cell-based.
Experiment [12] addresses T5, Vasopressin V1a receptor. Put plainly: Binding affinity to SNAP-tagged vasopressin V1a receptor expressed in COS7 cells assessed as interaction with vasopressin V2/V1a receptor dimer after 1 hr by FRET assay. As to conditions: COS-7. Type of experiment: cell-based. A digest of the protocol:
as §1
Target sequence in this assay (P37288 whole entry, looked up): as the sequence (P37288 whole entry) above

Experiment [13] deals with T5, Vasopressin V1a receptor. Put plainly: Binding affinity to SNAP-tagged vasopressin V1a receptor expressed in COS7 cells after 1 hr by FRET assay. The format is cell-based. As to conditions: COS-7. A digest of the protocol:
as §1
Target sequence in this assay (P37288 whole entry, looked up): as the sequence (P37288 whole entry) above

For experiment [14], the target named is T6, Muscarinic acetylcholine receptor M1 (Homo sapiens, UniProt P11229).
T6 sequence (P11229 whole entry): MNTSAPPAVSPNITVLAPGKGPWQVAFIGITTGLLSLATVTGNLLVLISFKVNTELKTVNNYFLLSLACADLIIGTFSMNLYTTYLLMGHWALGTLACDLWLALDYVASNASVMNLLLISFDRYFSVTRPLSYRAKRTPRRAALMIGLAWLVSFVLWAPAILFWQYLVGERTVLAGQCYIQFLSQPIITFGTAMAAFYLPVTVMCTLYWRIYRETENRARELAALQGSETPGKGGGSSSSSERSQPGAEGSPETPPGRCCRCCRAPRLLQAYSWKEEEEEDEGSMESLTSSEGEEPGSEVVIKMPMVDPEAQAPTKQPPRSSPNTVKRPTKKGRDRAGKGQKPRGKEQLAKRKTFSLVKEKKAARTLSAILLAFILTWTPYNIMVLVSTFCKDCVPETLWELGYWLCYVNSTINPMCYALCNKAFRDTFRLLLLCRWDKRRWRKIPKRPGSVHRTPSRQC
The experiment in a line: Binding affinity to human muscarinic M1 receptor.

A short description of experiment [15]: Binding affinity to vasopressin V2 receptor in rabbit kidney membranes. The format is cell membranes, Oryctolagus cuniculus, Membrane.
For experiment [16], the target named is T2, Oxytocin receptor. The experiment in a line: Binding affinity to oxytocin receptor. In short, it runs like this: (§2)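 Membranes (5 μg protein) from CHO cells stably expressing human V2R, V1aR, V1bR or OTR. Incubated 30 min at 30 °C in 50 mM Tris-HCl pH 7.4, 5 mM MgCl2, 1 mg/mL BSA with [3H]-AVP (1−2 nM) and competitor from 100 pM to 100 μM. Nonspecific binding with 10 μM AVP. GF/C filtration; Ki by nonlinear least-squares regression. Triplicate, at least three membrane batches.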

The target of experiment [17] is T5, Vasopressin V1a receptor. Put plainly: Binding affinity to vasopressin V1a receptor. In short, it runs like this: as §2
Target sequence in this assay (P37288 whole entry): as the sequence (P37288 whole entry) above
For experiment [18], the target named is Vasopressin V2 receptor (Oryctolagus cuniculus). Put plainly: Binding affinity to vasopressin V2 receptor.

Activity calls are given as the source filed them. No cut-off for these calls is given here.

T1 sequence (P30518 whole entry): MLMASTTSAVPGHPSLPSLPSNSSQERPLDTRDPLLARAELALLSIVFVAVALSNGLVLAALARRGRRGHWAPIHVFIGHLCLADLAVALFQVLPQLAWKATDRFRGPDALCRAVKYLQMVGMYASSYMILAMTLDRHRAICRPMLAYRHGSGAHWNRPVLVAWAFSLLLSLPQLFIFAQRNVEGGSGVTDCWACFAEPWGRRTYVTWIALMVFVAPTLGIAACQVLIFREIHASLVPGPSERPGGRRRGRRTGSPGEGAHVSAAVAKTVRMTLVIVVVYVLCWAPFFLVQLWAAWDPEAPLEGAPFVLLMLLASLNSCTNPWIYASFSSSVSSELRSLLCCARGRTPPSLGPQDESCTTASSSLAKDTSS

As for `CCN1/C(=C/C=C/C=C/C2=[N+](CC)c3ccc(S(=O)(=O)[O-])cc3C2(C)C)C(C)(CCCC(=O)NCCn2cc(CNC(=O)CCC(=O)NC3CCCN(C(=O)c4ccc(NC(=O)c5ccccc5-c5ccccc5)cc4)c4ccccc43)nn2)c2cc(S(=O)(=O)O)ccc21` (centres undefined), the outcome in experiment [1] and in experiment [2] was Active. Moreover, the Ratio Ki in [3] worked out at 32. The Ki (as a rule, the dissociation constant of the complex between target and ligand, obtained from inhibition or displacement) in experiment [4] is 184 nM; in experiment [6], greater than 10000 nM; in experiment [7], 621 nM; in [11], 5.69 nM. In addition, the inhibition (usually how much of the control response was suppressed) in experiment [5] is less than 50%; in [9], “Dose-dependent effect”. For the same compound, in experiment [8], binding was put at a Kd of 1.38 nM. The Kb (usually the affinity of an antagonist, worked out from how it opposes an agonist) in experiment [9] is 0.1 nM. Further, the outcome in experiment [10] was inactive.

As to `COc1ccc(C[C@@H](NC(=O)CCc2ccc(O)cc2)C(=O)N[C@@H](Cc2ccccc2)C(=O)N[C@@H](CCC(N)=O)C(=O)N[C@@H](CC(N)=O)C(=O)N[C@@H](CCCNC(=N)N)C(=O)N2CCC[C@H]2C(=O)N[C@@H](CCCCNC(=O)CCCCC2(C)C(/C=C/C=C/C=C3\N(CCCS(=O)(=O)O)c4ccc(S(=O)(=O)[O-])cc4C3(C)C)=[N+](CCCS(=O)(=O)O)c3ccc(S(=O)(=O)O)cc32)C(N)=O)cc1` (some centres undefined), the result in [12] and in experiment [13] was Active.

The compound `O=C(CCC1=[N+]2C(C=C1)Cc1ccc(-c3cccs3)n1[B-]2(F)F)NCCN1CCN(CC(=O)N2c3ccccc3C(=O)Nc3cccnc32)CC1` (centres undefined) had a Ki in experiment [14] greater than 1000 nM.

For the compound `O=C(CCC1=[N+]2C(C=C1)Cc1ccc(-c3cccs3)n1[B-]2(F)F)NCCCCCCN1CCN(CC(=O)N2c3ccccc3C(=O)Nc3cccnc32)CC1` (centres undefined), the inhibition constant (Ki) in experiment [14] came out at 8.8 nM. This lies in the single-digit nanomolar range.

Consider `O=C(Nc1ccc(C(=O)N2CCCCc3ccccc32)cc1)c1ccccc1-c1ccccc1`, for which the inhibitory constant (Ki) in experiment [15] came to 7.6 nM; in experiment [16] it was 63 nM; in experiment [17] it was 14.1 nM; in [18] it was 7.5 nM. Further, the inhibition result in [9] is “Dose-dependent effect”. For the same compound, the result in experiment [10] was inactive.

Consider `Cc1ccccc1C(=O)Nc1ccc(C(=O)N2CCCCc3ccccc32)cc1`, for which the Ki in experiment [15] worked out at 7.2 nM; in experiment [16] it was 30 nM; in experiment [17] it was 8.1 nM; in experiment [11] it was 2.68 nM; in experiment [18] it was 7.2 nM. In experiment [9], the inhibition result is “Dose-dependent effect”. In addition, the outcome in [10] was inactive.
